Results: PubChem BioAssay AID651929 (Vanderbilt Specialized Chemistry Center, 2012)
Calls of active or inactive are those of the source. The rule behind the calls is not given here.

Biological target: Muscarinic acetylcholine receptor M2 (Rattus norvegicus) (UniProt P10980)
Assay: rat M2 positive allosteric modulation check – CHO cells, calcium flux, selectivity assay for M5 PAM discovery project (AID 651929)
How it was run: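 System: CHO-K1 cells expressing M2 receptor coupled to Gqi5 chimera / Detection: intracellular calcium response / Reagent: acetylcholine at EC20 (submaximal) concentration / Incubation: 1.5 min compound pretreatment, 50 s acetylcholine stimulation, 25 °C / Measure: calcium signal normalized to baseline, then % maximal acetylcholine response / Medium: pH 7.4 buffer containing probenecid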

Muscarinic acetylcholine receptor M2 (Rattus norvegicus), sequence (P10980 whole entry, looked up): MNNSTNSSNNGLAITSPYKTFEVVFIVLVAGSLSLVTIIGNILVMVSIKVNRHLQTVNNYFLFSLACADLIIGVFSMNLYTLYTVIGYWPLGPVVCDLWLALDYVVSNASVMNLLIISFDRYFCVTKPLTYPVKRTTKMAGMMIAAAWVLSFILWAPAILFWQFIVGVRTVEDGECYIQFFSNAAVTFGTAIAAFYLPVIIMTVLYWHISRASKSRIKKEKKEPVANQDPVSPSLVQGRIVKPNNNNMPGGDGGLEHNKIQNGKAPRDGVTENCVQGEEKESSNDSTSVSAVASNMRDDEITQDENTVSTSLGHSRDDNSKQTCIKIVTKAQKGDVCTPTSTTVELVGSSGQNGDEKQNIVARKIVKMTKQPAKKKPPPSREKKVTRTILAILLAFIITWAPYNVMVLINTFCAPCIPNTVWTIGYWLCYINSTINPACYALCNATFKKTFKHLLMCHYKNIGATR

O=C1C(=O)N(CCOc2ccccc2)c2ccc(OC(F)(F)F)cc21
outcome: inactive
